GalR3 antagonist: blocks the human galanin receptor 3; O60755; HEK293 GalR3-CNG cAMP membrane potential fluorescence; galR3 body fused to GalR1 C-terminus; inhibition, % at 3 µM; hit rate 0.44% among 360,000;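 active = inhibition above the screen-wide average plus 3 SD, cut at about 13% in these data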;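 note: forskolin and galanin both at EC90 stimulate the cells; cAMP rise reported by CNG channel membrane potential dye signal; 0% = forskolin plus galanin with DMSO and 100% = forskolin alone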
Target sequence (O60755 1-299 limits assumed): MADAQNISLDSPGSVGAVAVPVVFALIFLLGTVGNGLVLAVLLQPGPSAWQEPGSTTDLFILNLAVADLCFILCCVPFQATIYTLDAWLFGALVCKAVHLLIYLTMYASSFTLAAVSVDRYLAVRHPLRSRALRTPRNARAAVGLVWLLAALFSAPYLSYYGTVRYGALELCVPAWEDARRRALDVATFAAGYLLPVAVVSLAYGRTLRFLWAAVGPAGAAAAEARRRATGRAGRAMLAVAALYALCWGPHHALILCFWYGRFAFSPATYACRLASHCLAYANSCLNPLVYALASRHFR
OX1R antag-1: human HCRTR1 antagonism. inhibition, % at 5 µM. CHO/OX1R cells, Fluo-8 calcium fluorescence, orexin A. O43613. AID 434989. hit rate 0.43% among 330,000;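 active = inhibition above its plate's threshold, mean inhibition of all tested compounds on the plate plus 3 SD, cut at about 37% in these data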;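 note: 0% = orexin A challenge wells and 100% = SB-334867-A antagonist wells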
OX1R antag-2: antagonists of human orexin 1 receptor (OX1R) | O43613 | OX1R-expressing cells, FRET antagonist read-out | inhibition, % at 6.6 µM | hit rate 1.8% among 330,000 | AID 485270; in the data active = inhibition mostly above about 38%, no sharp cut-off; inactive = mostly below about 40%;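 note: 0% = agonist challenge alone and 100% = reference antagonist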
CHO parental Ca: signal in parental CHO cells, OX1R antagonist counter-screen; parental CHO-K1, ATP-induced calcium, Fluo-8 fluorescence; inhibition, % at 5.6 µM; hit rate 0.63% among 330,000;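 active = inhibition above that plate's mean sample inhibition plus 3 SD, cut at about 26% in these data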;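 note: 0% = ATP-challenged DMSO wells and 100% = DMSO wells without ATP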
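Material – parental CHO cells · Reagent – ATP stimulus · Compound – single nominal dose of 5.6 µM per compound · Detection – Fluo-8 fluorescence · Read-out basis – percent inhibition of calcium signal · Controls – ATP-challenged DMSO wells low, unchallenged DMSO wells high · Repeats – no replicates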
TAAR1 agonist: agonists of human TAAR1; CHO RD-HGA16 TAAR1, Fluo-8 calcium fluorescence; vehicle wells 0%, saturating PEA agonist 100%; Q96RJ0; activation, % at 3 µM; hit rate 0.99% among 360,000;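 active = activation above the mean activation of all test compounds in the run plus 3 SD, cut at about 38% in these data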
Target sequence (Q96RJ0 whole entry, looked up): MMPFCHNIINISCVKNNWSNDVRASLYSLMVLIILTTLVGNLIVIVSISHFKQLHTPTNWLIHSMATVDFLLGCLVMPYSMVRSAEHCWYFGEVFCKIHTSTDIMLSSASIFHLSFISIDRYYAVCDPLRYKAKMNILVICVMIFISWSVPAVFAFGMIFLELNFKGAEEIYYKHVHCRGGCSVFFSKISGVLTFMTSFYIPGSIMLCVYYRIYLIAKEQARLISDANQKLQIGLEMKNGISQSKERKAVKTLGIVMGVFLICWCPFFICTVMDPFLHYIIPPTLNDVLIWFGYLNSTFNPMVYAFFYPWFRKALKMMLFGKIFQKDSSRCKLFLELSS
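Repeats: no replicates (n 1) | Material: CHO-derived RD-HGA16 cells with stable Gα16 and human TAAR1 | Technique: Kinetic Fluo-8 calcium fluorescence | Schedule: 17-24 h seeding, 75 min 37 °C dye, 30 min RT | Evaluation: % activation from peak over basal fluorescence ratio, DMSO-to-PEA scaled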
TAAR1 antag: antagonists of human TAAR1. hit rate 1.5% among 360,000. inhibition, % at 3 µM. Q96RJ0. CHO RD-HGA16 TAAR1, Fluo-8 calcium fluorescence, antagonist;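 active = inhibition above a per-plate cutoff, the mean inhibition of test compounds on that plate plus 3 SD, cut at about 49% in these data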;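 note: 0% = DMSO plus EC80 beta-PEA response and 100% = DMSO alone without agonist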
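System: CHO RD-HGA16 cells bearing hTAAR1. Reagent: EC80 β-phenethylamine stimulus. Schedule: seeding 17-24 h prior, 75-min 37 °C, 30-min RT dye loading. Signal: Fluo-8 intracellular calcium dye fluorescence, real-time kinetic reads. Read-out: % inhibition from peak post-agonist over basal fluorescence ratio. Benchmarks: vehicle wells and EC80 agonist wells. Replicates: n of 1.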
TAAR1 nonsel count: counter-screen for TAAR1 antagonists: nonselective antagonists | shares compounds with TAAR1 antag | counterscreen cell line, calcium fluorescence, antagonist mode | inhibition, % at 3 µM | hit rate 77% among 2,400 | AID 651780; in the data active = inhibition above about 22%;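 note: CHO-Ga16 host cells stimulated with ATP at an EC80 level; 0% = agonist EC80 plus vehicle and 100% = vehicle without agonist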
TAAR1 antag conf: human TAAR1 antagonism, confirmed | shares compounds with TAAR1 antag | TAAR1-expressing cells, fluorescence antagonist read-out | inhibition, % at 3 µM | hit rate 40% among 2,400 | AID 651785; in the data active = inhibition above about 49%;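 note: CHO-Ga16 host cells challenged with agonist PEA near its EC80; 0% = agonist at EC80 plus vehicle and 100% = vehicle with no agonist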
Ga16 nonsel ag: nonselective Ga16 agonism, counter-screen; hit rate 18% among 2,400; shares compounds with TAAR1 antag; activation, % at 3 µM; Ga16-expressing cells, calcium fluorescence, agonist counterscreen; in the data active = activation above about 12%;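 note: 0% = vehicle wells and 100% = saturating stimulus response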
TAAR1 ag count: activates human TAAR1 in antagonist counter-screen; activation, % at 3 µM; hit rate 2% among 2,400; hTAAR1 cell line, fluorescence activation, agonist mode; shares compounds with TAAR1 antag; in the data active = activation above about 37%;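 note: CHO cells stably expressing TAAR1 with calcium dye readout; 0% = DMSO vehicle and 100% = full agonist response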
An asterisk follows results filed as active; x = no result shown. In the library only some 4.3% were active in any assay of this set; here they are far more common.

SMILES | GalR3 antagonist | OX1R antag-1 | OX1R antag-2 | CHO parental Ca | TAAR1 agonist | TAAR1 antag | TAAR1 nonsel count | TAAR1 antag conf | Ga16 nonsel ag | TAAR1 ag count
Cc1ccc(NC(=O)c2ccccc2OCC(=O)Nc2ccccc2F)cc1S(=O)(=O)N(C)C | -5.5 | 6.8 | 9.2 | -2.6 | 25.7 | 68.5* | 33.9* | 51.6* | 10.0 | 6.0
Cc1ccc(C(=O)O/N=C2\CC3CCC2(C)C3(C)C)cc1 (configuration not stated) | -0.2 | -18.4 | 10.7 | -18.6 | 35.3 | -13.2 | x | x | x | x
CCN1C(=O)c2cccc3c(S(=O)(=O)N(C(=O)c4ccncc4)c4ccc(OC)cc4)ccc1c23 | -3.3 | 0.8 | 60.9 | -4.2 | 12.9 | 66.4* | 31.4* | 42.5 | 6.4 | 4.2
CC1=C(C(=O)N(C)C)CC(CC(=O)NC(c2ccccc2)c2ccccc2)C(=O)N1Cc1ccc(F)cc1 (configuration not stated) | 0.1 | x | x | x | 0.1 | 0.9 | x | x | x | x
N#CNC(=Nc1ccccc1)SCc1ccc(C(=O)O)cc1 | 4.3 | 3.0 | 12.9 | -10.7 | 3.3 | -10.1 | x | x | x | x
COc1ccccc1-c1cc(NC(C)=O)c2ncc(-c3ccccc3)n2c1 | -11.0 | x | x | x | 4.4 | 55.9* | 23.6* | 40.5 | 21.4* | 36.6
Cc1ccccc1Cn1cc(NC(=O)c2cc(-c3cccs3)on2)cn1 | -9.6 | 8.0 | 5.8 | -2.2 | 27.1 | 62.3* | 33.0* | 61.8* | 21.7* | 14.5
CCOc1ccc(S(=O)(=O)N2CCN(C(=O)c3cc4ccccc4o3)CC2)cc1 | -2.8 | -8.4 | 3.3 | -2.1 | 0.6 | 25.2 | x | x | x | x
O=C1CC(c2ccc(O)c(O)c2)Oc2c1ccc(O)c2O (configuration not stated) | 9.8 | -0.2 | 4.5 | 1.5 | 0.9 | -31.6 | x | x | x | x
CCOc1ccccc1N1CCN(C(=O)c2cc(-c3cc(OC)ccc3OC)nc3ccccc23)CC1 | -0.2 | -30.0 | 17.9 | -22.4 | 3.9 | 73.4* | 20.7 | 42.9 | 6.2 | 4.3
COc1ccc(NC(=O)c2ccccc2)c([N+](=O)[O-])c1 | 1.1 | -13.3 | 37.3 | -8.5 | 4.3 | -12.4 | x | x | x | x
COc1cccc(C(CNc2ccc(S(=O)(=O)N3CCN(C)CC3)cc2[N+](=O)[O-])N(C)C)c1 (configuration not stated) | -2.0 | x | x | x | 2.2 | -12.7 | x | x | x | x
Cc1ccccc1OCc1nnc(SCC(=O)Nc2ccc3nc(SCC(=O)NC(C)(C)C)sc3c2)n1C | -1.1 | -12.7 | 4.6 | -20.3 | 21.6 | 61.4* | 43.4* | 61.9* | 9.9 | 5.5
CCc1ccc(C(=O)NCc2ccc(Cl)cc2Cl)cc1 | -2.4 | -29.6 | 9.9 | -18.4 | -0.9 | -10.9 | x | x | x | x
C=CC[C@@H](Cc1ccc(F)cc1)C(=O)OC[C@H]1CCCN1C(=O)[C@@H](CC=C)CC(=O)N[C@H](CO)Cc1ccccc1 | -7.8 | 27.3 | -3.5 | 7.5 | 22.0 | 81.3* | 41.0* | 42.9 | 12.7* | 7.4
CCc1nnc(NC(=O)CSCc2cc(=O)n3nc(C)sc3n2)s1 | -4.7 | -6.8 | -3.5 | -10.7 | 1.0 | -12.0 | x | x | x | x
OC(c1ccc(F)cc1)C(CN1CCOCC1)c1ccccc1 (configuration not stated) | -9.5 | -30.7 | -1.9 | -24.3 | 0.1 | -18.1 | x | x | x | x
CC(=O)OCC(=O)C1(O)CCC2C3CCC4C(OC(C)=O)C(=O)CCC4(C)C3C(=O)CC21C (configuration not stated) | -5.4 | x | x | x | 1.5 | 9.3 | x | x | x | x
CC(/C=C1\SC(=Nc2cccnc2)NC1=O)=C\c1ccccc1 | -5.4 | -21.7 | 18.2 | -3.2 | 5.4 | 62.0* | 29.0* | 55.5* | 7.0 | 6.8
CCS(=O)(=O)N1Cc2ccccc2CC1C(=O)Nc1nnc(SCc2ccc(C#N)cc2)s1 (configuration not stated) | -1.4 | -28.8 | 14.4 | -22.3 | 25.6 | 67.7* | 33.8* | 56.4* | 12.1* | 13.1
CN(Cc1cnn(C)c1)C(=O)c1cc(COc2c(F)cccc2F)on1 | -2.5 | -9.1 | 13.3 | -6.3 | 8.0 | 105.2* | 4.2 | 0.7 | 0.1 | 1.2

From PubChem BioAssay
